This passage reports Activity and inhibition results from ChEMBL document CHEMBL1926618, “Homosecoiridoids from the flower buds of Lonicera japonica” (2011).

Structures are written as SMILES. Calls of active or inactive are those of the source. The calls are words filed in the database; no cut-off is given here.

In one assay the test system is BGC-823. Nature of the assay: Cytotoxicity against human BGC823 cells at 10 uM after 96 hrs by MTT assay. The assay is classed as functional, cell-based.
The target of assay [1] is T1, Tyrosine-protein phosphatase non-receptor type 1 (Homo sapiens) (UniProt P18031).
T1 sequence (whole entry): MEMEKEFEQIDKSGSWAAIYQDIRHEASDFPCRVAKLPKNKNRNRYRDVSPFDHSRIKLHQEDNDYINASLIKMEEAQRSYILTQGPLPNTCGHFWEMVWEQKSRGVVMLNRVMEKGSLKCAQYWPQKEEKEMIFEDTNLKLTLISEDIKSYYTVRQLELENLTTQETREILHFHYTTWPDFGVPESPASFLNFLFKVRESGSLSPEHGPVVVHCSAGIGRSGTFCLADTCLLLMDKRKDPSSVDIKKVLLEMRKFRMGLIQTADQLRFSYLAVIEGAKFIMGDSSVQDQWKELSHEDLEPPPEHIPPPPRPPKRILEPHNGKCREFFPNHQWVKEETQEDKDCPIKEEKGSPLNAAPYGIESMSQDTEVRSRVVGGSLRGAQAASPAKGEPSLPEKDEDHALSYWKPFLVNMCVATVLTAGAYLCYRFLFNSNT
The assay can be described thus: Inhibition of GST-tagged human PTP1B PTPase activity using p-NPP as substrate at 10 uM after 10 mins by spectrophotometry.

The subject of another assay is MCF7. The assay can be described thus: Cytotoxicity against human MCF7 cells at 10 uM after 96 hrs by MTT assay. In kind it is functional, cell-based. (In general: Tetrazolium dyes change colour on reduction, which living cells bring about.)
Assay [2] in a line: Antiinflammatory activity in rat polymorphonuclear leukocytes assessed as inhibition of platelet-activating factor-induced glucuronidase release at 10 uM preincubated for 15 mins before challenge by spectrophotometry. The assay is classed as functional.
For a further assay, the system named is Bel-7402. The assay can be described thus: Cytotoxicity against human Bel7402 cells at 10 uM after 96 hrs by MTT assay. In kind it is functional, cell-based.
In assay [3] the target is Signal transducer and activator of transcription 3 (Homo sapiens) (UniProt P40763). The assay can be described thus: Inhibition of STAT-3 activity in HELF cells at 10 uM. In kind it is cell-based. In short, it runs like this:
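HELF cells grown in DMEM with 10% FCS under humidified 5% CO2, transfected with pSTAT-3-TA-luc firefly luciferase reporter plasmid by lipofectamine 2000. After 24 h, treated in 5% FBS with compound or DMSO for 24 h. Luciferase activity read in cell lysates by luminometer; activity expressed relative to DMSO-treated transfected cells set at 100%.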

Assay [4] relates to Human immunodeficiency virus 1. The assay can be described thus: Antiviral activity against HIV1 infected in 293T cells at 10 uM pretreated for 15 mins prior infection measured after 48 hrs by luciferase reporter gene assay. In kind it is functional, organism-based. On the technique in general: In a reporter assay the amount or activity of a reporter protein is the signal.
Another assay deals with A549. Nature of the assay: Cytotoxicity against human A549 cells at 10 uM after 96 hrs by MTT assay. In kind it is functional, cell-based.
For a further assay, the system named is Liver microsomes. Nature of the assay: Antioxidant activity against Fe2+-cystine induced lipid peroxidation in rat liver microsomes at 10 uM. The assay is classed as functional. Conditions: Microsome. Background: Liver microsomes are a subcellular fraction often used to study metabolism.
In another assay the test system is PC-12. The assay can be described thus: Neuroprotective activity against glutamate-induced neurotoxicity in rat PC12 cells at 10 uM preincubated for 24 hrs prior challenge measured after 24 hrs by MTT assay. In kind it is functional, cell-based.
In another assay the test system is HCT-8. Nature of the assay: Cytotoxicity against human HCT8 cells at 10 uM after 96 hrs by MTT assay. In kind it is functional, cell-based.
Another assay deals with KETR3. Nature of the assay: Cytotoxicity against human Ketr3 cells at 10 uM after 96 hrs by MTT assay. The assay is classed as functional, cell-based.

Sequence of Signal transducer and activator of transcription 3 (Homo sapiens) (P40763 whole entry): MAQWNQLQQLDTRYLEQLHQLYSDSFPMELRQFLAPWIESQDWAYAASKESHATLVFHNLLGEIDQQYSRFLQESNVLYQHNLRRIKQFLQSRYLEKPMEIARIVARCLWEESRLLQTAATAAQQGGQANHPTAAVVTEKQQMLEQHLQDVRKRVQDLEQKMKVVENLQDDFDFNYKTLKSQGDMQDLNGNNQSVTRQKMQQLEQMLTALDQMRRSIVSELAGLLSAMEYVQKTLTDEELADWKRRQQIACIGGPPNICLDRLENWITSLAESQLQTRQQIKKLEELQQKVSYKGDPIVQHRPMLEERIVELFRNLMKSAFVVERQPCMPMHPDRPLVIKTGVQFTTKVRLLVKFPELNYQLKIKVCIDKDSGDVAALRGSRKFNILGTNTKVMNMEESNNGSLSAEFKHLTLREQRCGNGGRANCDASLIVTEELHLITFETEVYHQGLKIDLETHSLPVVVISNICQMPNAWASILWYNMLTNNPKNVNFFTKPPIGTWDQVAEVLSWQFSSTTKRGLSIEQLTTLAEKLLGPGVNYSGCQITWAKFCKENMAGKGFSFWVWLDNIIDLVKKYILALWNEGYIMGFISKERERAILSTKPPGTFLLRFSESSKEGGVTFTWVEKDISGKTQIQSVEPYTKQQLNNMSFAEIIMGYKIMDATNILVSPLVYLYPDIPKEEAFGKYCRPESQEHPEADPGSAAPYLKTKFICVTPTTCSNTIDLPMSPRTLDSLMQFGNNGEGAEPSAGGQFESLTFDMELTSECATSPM

Turning to `O=C(O)C1=CO[C@@H](O[C@@H]2O[C@H](CO)[C@@H](O)[C@H](O)[C@H]2O)[C@H]2[C@@H]1C[C@@H]1C[C@H]2OC=C1c1ccccc1` [LONIPHENYRUVIRIDOSIDE A], the outcome (in the assay with BGC-823; in the assay with MCF7; with Bel-7402; in [4]; with A549; in the assay with Liver microsomes) was inactive. The result in the assay on PC-12, with HCT-8 and in the assay on KETR3 was inactive. In addition, in assay [1], the inhibition (commonly how much of the control response was suppressed) is “inactive”. Further, the inhibition at 10 µM in assay [2] is < 30%. For the same compound, the inhibition in [3] turned out to be 45.7%.

For `C=C[C@H]1[C@H](O[C@@H]2O[C@H](CO)[C@@H](O)[C@H](O)[C@H]2O)OC=C2C(=O)O[C@@H](/C(=C(/O)C(=O)O)c3ccccc3)C[C@H]21` [LONIPHENYRUVIRIDOSIDE B], the outcome (in the assay on BGC-823; in the assay on MCF7; in the assay with Bel-7402; in assay [4]; in the assay on A549; with Liver microsomes) was inactive. Also, the result in the assay with PC-12, in the assay with HCT-8 and with KETR3 was inactive. The inhibition result in assay [1] is “inactive”. Moreover, the inhibition at 10 µM in assay [2] was < 30%. The inhibition in assay [3] was found to be 25.8%.

Turning to `C=C[C@H]1[C@H](O[C@@H]2O[C@H](CO)[C@@H](O)[C@H](O)[C@H]2O)OC=C2C(=O)O[C@H](/C(=C(/O)C(=O)O)c3ccccc3)C[C@@H]21` [LONIPHENYRUVIRIDOSIDE C], the result (in the assay on BGC-823; with MCF7; in the assay with Bel-7402; in [4]; with A549; with Liver microsomes) was inactive. The outcome with PC-12, with HCT-8 and in the assay on KETR3 was inactive. The inhibition result in assay [1] is “inactive”. Also, the inhibition at 10 µM in [2] is < 30%. The same compound gave an inhibition in assay [3] of 30.9%.

For `C=C[C@H]1[C@H](O[C@@H]2O[C@H](CO)[C@@H](O)[C@H](O)[C@H]2O)OC=C(C(=O)O)[C@H]1C[C@H]1OC(=O)C(O)=C1c1ccccc1` [LONIPHENYRUVIRIDOSIDE D], the outcome (with BGC-823; in the assay with MCF7; in the assay on Bel-7402; in assay [4]; with A549; in the assay on Liver microsomes) was inactive. The result in the assay with PC-12, in the assay with HCT-8 and in the assay with KETR3 was inactive. Besides, the inhibition entry in [1] is “inactive”. In addition, the inhibition at 10 µM in [2] was < 30%. Also, the inhibition in assay [3] worked out at 48.8%.
